STAT3 act – activators of IL-6 induced STAT3 signaling | 190,000 tested, 0.91% active | U3A cells, IL-6 STAT3-luciferase reporter, luminescence; 100% = signal with IL-6 EC80 alone | AID 871 | activation (% of control), % at 5.6 µM;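 active = activation above the screen-wide mean of compound activation plus 3 SD, cut at about 130% in these data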;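 also: 0% = background luminescence of wells with medium and substrate only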
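Material: human STAT1-deficient U3A cells with stable STAT3-luciferase reporter / Probe or stimulus: IL-6 stimulus at 33 ng/mL final / Schedule: 1 h compound pre-exposure, 6 h IL-6 stimulation, 37 °C / Technique: luminescence / Read-out basis: percent of IL-6-only median luminescence / Control set: IL-6-only high control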
PPC-1+TRAIL kill – PPC-1 cancer cell killing with TRAIL present. 220,000 tested, 0.41% active. cell killing (% activity), % at 4 µM or 5 µM. AID 1443. PPC-1 cells + TRAIL, ATPLite viability luminescence;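 active = cell killing above 50% in the first pass at 4 µM, then a duplicate retest at 5 µM averaging 50% or more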;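 also: plate controls were cells with TRAIL plus DMSO for no effect and medium-only wells lacking cells for full effect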
STAT3 blocker – reduces IL-6 driven STAT3 reporter signal. 190,000 tested, 0.89% active. U3A cells, IL-6 STAT3-luciferase reporter, luminescence; host cell line lacks STAT1. inhibition, % at 5.5 µM;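 active = inhibition above the mean inhibition across all screened compounds plus 3 SD, cut at about 44% in these data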;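 also: 0% = DMSO only wells and 100% = 100 µM nifuroxazide control wells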
C8 TRAIL sens – caspase-8 TRAIL sensitization. NB7+C8 cells + TRAIL, ATPlite viability luminescence. inhibition (viability loss, TRAIL sensitization), % at 10 µM. 360,000 tested, 1% active. AID 624354;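 active = compounds causing at least 50% loss of cell viability in the single-dose screen, relative to plate controls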
STAT1 inh – STAT1 signaling inhibition | NIH 3T3 STAT1-luciferase reporter, IFN-gamma, luminescence | inhibition, % at 5.5 µM | 200,000 tested, 0.35% active;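 active = inhibition above a set limit, the mean inhibition across all tested compounds plus 3 SD, cut at about 34% in these data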;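 also: 0% = IFN-gamma with DMSO and 100% = IFN-gamma with 300 µM nifuroxazide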
* marks the source's active call; other numbers are inactive results. Compounds with a hit are over-represented: about 1.8% of the library has one in this group of screens.

O=C(CN(c1ccccc1)S(=O)(=O)c1ccccc1[N+](=O)[O-])N1CCCC1 was read as C8 TRAIL sens 1.
Screening CC(C)NC(=O)c1cc2n(n1)C(C(F)(F)F)CC(c1ccco1)N2 (stereo not given) returned STAT3 act 102, PPC-1+TRAIL kill 8, STAT3 blocker 9, C8 TRAIL sens 9 and STAT1 inh 6.
Screening O=C(c1cc(-c2ccc(F)cc2)nc2ccccc12)N1CCC1 returned C8 TRAIL sens -16.
`COc1cccc(C(=O)O/N=C(\N)c2ccncc2)c1` gave STAT3 act 99, PPC-1+TRAIL kill 18, STAT3 blocker 5, C8 TRAIL sens 53* and STAT1 inh -42.
For COc1ccc(/C=C/C(=O)Nc2ccc(OC)nc2)cc1 the results were STAT3 act 90, PPC-1+TRAIL kill 27, STAT3 blocker 15, C8 TRAIL sens 13 and STAT1 inh -13.
For NNc1nc2c(F)cccc2s1 the results were STAT3 act 152*, PPC-1+TRAIL kill 24, STAT3 blocker -56, C8 TRAIL sens -9 and STAT1 inh -51.
Nc1cnnc(N/N=C\c2ccccc2)c1Cl was read as C8 TRAIL sens 49*.
O=C(NC(=S)Nc1ccccn1)c1ccc([N+](=O)[O-])cc1 was read as STAT3 act 102, PPC-1+TRAIL kill 13, STAT3 blocker -5, C8 TRAIL sens 47 and STAT1 inh -92.
Screening CC(C)N(CC(=O)Nc1ccc(Cl)cc1C(F)(F)F)C(=O)CCl returned STAT3 act 49, PPC-1+TRAIL kill 24, STAT3 blocker 65*, C8 TRAIL sens 95* and STAT1 inh 46*.
For CCN(CC)CCCNc1cc(C)nc2cc(-c3cccs3)nn12 the results were STAT3 act 101, STAT3 blocker 0, C8 TRAIL sens -2 and STAT1 inh 2.
CC(C)(C)NC(=O)C(=O)NNC(=O)c1ccccc1Br was read as STAT3 act 99, PPC-1+TRAIL kill 3, STAT3 blocker 7, C8 TRAIL sens -12 and STAT1 inh -1.
CCC(CC)C(=O)N(C)c1c(C)nc2c(OCC3CCCCC3)cccn12 was read as C8 TRAIL sens 16.
For N/C(=N\OC(=O)c1ccc(Br)cc1)c1cccc([N+](=O)[O-])c1 the results were C8 TRAIL sens -3.
Screening NS(=O)(=O)c1ccc2nc(-c3ccccc3)c(-c3ccccc3)nc2c1 returned C8 TRAIL sens -3.
[O-][N+]1=c2ccc(Nc3ccccc3)cc2=NC12CCCCC2 was read as STAT3 act 106, PPC-1+TRAIL kill 11, STAT3 blocker -4, C8 TRAIL sens 69* and STAT1 inh -37.
`CN(C)C=Nc1ccc2nc3c(cc2c1)[nH]c1ccccc13` gave C8 TRAIL sens 76*.
`C(=N\Nc1nncc2ccccc12)/c1ccccn1` gave C8 TRAIL sens 81*.
Cn1cccc1/C=C1\CCc2ccccc2C1=O was read as STAT3 act 27, PPC-1+TRAIL kill 8, STAT3 blocker 89*, C8 TRAIL sens 61* and STAT1 inh 58*.
Screening O=C(CC[C@H]1O[C@@H](n2ccc(=O)[nH]c2=O)[C@H](O)[C@@H]1O)N[C@H](Cc1ccccc1)C(=O)NCc1ccc2c(c1)OCO2 returned C8 TRAIL sens -6.
CCc1c(C)nc(Nc2nc(C)c3ccc(OC)cc3n2)[nH]c1=O was read as STAT3 act 91, PPC-1+TRAIL kill -7, STAT3 blocker 16, C8 TRAIL sens 4 and STAT1 inh -20.
`Cc1nn(C)cc1/C=C/C(=O)c1ccccc1` gave STAT3 act 115, PPC-1+TRAIL kill 30, STAT3 blocker -11, C8 TRAIL sens 36 and STAT1 inh -12.
`COc1ccc(N=C(C)C2C(=O)c3ccccc3C2=O)cc1` gave C8 TRAIL sens 74*.
`CN(C(=O)COC(=O)c1cnc(Cl)c(Cl)c1)C1CCS(=O)(=O)C1` (stereo not given) gave STAT3 act 91, PPC-1+TRAIL kill 0, STAT3 blocker 15, C8 TRAIL sens 1 and STAT1 inh 11.
COc1ccc2oc(C(=O)OCC(=O)NCc3ccco3)c(C)c2c1 was read as C8 TRAIL sens 13.
`Cc1ccc(S(=O)(=O)n2ccc3c(OCCOCCNCc4ccc(F)cc4)cccc32)cc1` gave C8 TRAIL sens 53*.
Cc1ccc(NC(=O)CSc2nn(-c3ccccc3)c(=S)s2)cc1S(=O)(=O)N(C)C was read as STAT3 act 80, PPC-1+TRAIL kill -12, STAT3 blocker 25, C8 TRAIL sens 66* and STAT1 inh 10.
Screening O=C(O)c1ccc2c(=O)n3c(nc2c1)/C(=C/c1ccccc1Br)CC3 returned C8 TRAIL sens 4.
For Cc1ccc(S(=O)(=O)CC(CN2CCCCC2)N2CCCCC2)cc1 (stereo not given) the results were STAT3 act 112, PPC-1+TRAIL kill 21, STAT3 blocker -7, C8 TRAIL sens 5 and STAT1 inh 33.
For CCc1ccc(OCC(=O)N/N=C/c2cc([N+](=O)[O-])ccc2N2CCCCCC2)cc1 the results were STAT3 act 101, PPC-1+TRAIL kill 4, STAT3 blocker 1, C8 TRAIL sens 9 and STAT1 inh -2.
`Cc1nc2c(-c3ccc(F)cc3)cnn2c(N)c1-c1ccc(F)cc1` gave C8 TRAIL sens 53*.
COc1ccc(-c2cc(-c3ccccc3)c(C#N)c(S(C)(=O)=O)n2)cc1 was read as STAT3 act 100, PPC-1+TRAIL kill 47, STAT3 blocker 2, C8 TRAIL sens 78* and STAT1 inh -7.
For C#CCOCCOCCOCCNc1nc(N2CCN(C(=O)CCCCCCCCCCNC(=O)Cn3cc(C[C@@H](C)O)nn3)CC2)nc(N2CCN(C(=O)CCCCCCCCCCNC(=O)[C@@H]([C@H](C)CC)n3cc(CCCCCN)nn3)CC2)n1 the results were C8 TRAIL sens 93*.
`CC(C)(C)OC(=O)NCCCC[C@H](NC(=O)c1nc[nH]c1C(=O)NC(c1ccccc1)c1ccccc1)C(=O)OC(C)(C)C` gave PPC-1+TRAIL kill 5, C8 TRAIL sens 53* and STAT1 inh 9.
Screening CCc1cc2c(COC(=O)c3cc(S(=O)(=O)N4CCOCC4)ccc3F)cc(=O)oc2cc1O returned C8 TRAIL sens 75*.
Screening CCSc1nc2c([nH]c3ccccc32)c(=O)n1C returned STAT3 act 111, PPC-1+TRAIL kill 9, STAT3 blocker -8, C8 TRAIL sens -1 and STAT1 inh -2.
For COc1ccccc1N1C(=O)N(C(C)=O)C2C1Nc1ccccc1N2C (stereo not given) the results were STAT3 act 134*, PPC-1+TRAIL kill -6, STAT3 blocker -35, C8 TRAIL sens 7 and STAT1 inh 17.
For CSc1nc(N(C)CCO)c2sc3nc(-c4ccco4)c4c(c3c2n1)CCC4 the results were STAT3 act 113, PPC-1+TRAIL kill 6, STAT3 blocker -16, C8 TRAIL sens -2 and STAT1 inh 2.
For CCCCn1c(N)c(N(CCOC)C(=O)CSc2ccc([N+](=O)[O-])cc2)c(=O)[nH]c1=O the results were C8 TRAIL sens -10.
For COc1ccc(-c2cc3ccc(OC)cc3cn2)cc1 the results were C8 TRAIL sens 77*.
Screening CC1Oc2ccccc2C=C1/C=N/NC(=O)c1ccccc1O (stereo not given) returned STAT3 act 89, PPC-1+TRAIL kill 28, STAT3 blocker 12, C8 TRAIL sens 50* and STAT1 inh -3.
`CC(C)(C)c1ccc(C(=O)Nc2ccc(CC(=O)O)cc2)o1` gave STAT3 act 31, PPC-1+TRAIL kill 39, STAT3 blocker 83*, C8 TRAIL sens 18 and STAT1 inh 54*.
